Among the data in ChEMBL document CHEMBL1156966, “A new cytotoxic tambjamine alkaloid from the Azorean nudibranch Tambja ceutae” (Bioorg Med Chem Lett, 2010) are IC50 values, retold here.

pIC50: −log10 of the molar value.

The pIC50 is the IC50 on a negative log10 scale, so that one unit is a factor of ten. A high value points to a small IC50.

Test [1] deals with C6. As to the kind of experiment: Cytotoxicity against rat C6 cells after 48 hrs by MTT assay. In kind it is functional, cell-based. To be noted: C6, 48 h. Summed up: (§1)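 Cells exposed 48 h to a range of concentrations, then counted. Viability and proliferation read by MTT, which measures mitochondrial dehydrogenase activity.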
(In general: Tetrazolium dyes change colour on reduction, which living cells bring about.)

The subject of test [2] is 3T3-L1. As to the kind of experiment: Cytotoxicity against mouse 3T3L1 cells after 48 hrs by MTT assay. The class given is cell-based. The conditions noted are these: 3T3-L1, 48 h. Put shortly: as §1
Test [3] has as its system HeLa. As to the kind of experiment: Cytotoxicity against human HeLa cells after 48 hrs by MTT assay. In kind it is functional, cell-based. Put shortly: as §1
Test [4] concerns H9c2. Put plainly: Cytotoxicity against rat H9c2 cells after 48 hrs by MTT assay. The class given is cell-based. The conditions noted are these: H9c2, 48 h. Summed up: as §1
Test [5] deals with Caco-2. Put plainly: Cytotoxicity against human Caco-2 cells after 48 hrs by MTT assay. In kind it is functional, cell-based. The conditions noted are these: Caco-2, 48 h. Summed up: as §1

Consider `COC1=CC(c2ccc[nH]2)=N/C1=C/c1[nH]c(-c2ccc[nH]2)cc1OC`, for which the negative logarithm of the IC50 (pIC50) is 5.15 in test [1]; 4.62 in test [2]; 4.15 in test [3]; 3.97 in test [4]; 4.04 in test [5].
On the same counts, the results for `COC1=CC(c2ccc[nH]2)=N/C1=C\NCCC(C)C` [TAMBJAMINE K] are 4.85, 4.72, 4.84, 5.57 and 8.46.
